Data: ChEMBL document CHEMBL4152203, “Antiproliferative hydrogen sulfide releasing evodiamine derivatives and their apoptosis inducing properties” (Eur J Med Chem, 2018)

How the values were obtained:
PBMC = test: Antiproliferative activity against human PBMC cells after 72 hrs by MTT assay; assay type: cell-based
Procedure, shortened: (§1)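 Cells seeded and pre-incubated 24 h at 37 °C, 5% CO2, then exposed to compounds for 72 h. MTT (5 mg/mL stock) added for 4 h, formazan dissolved in DMSO for 10 min at room temperature, absorbance read at 570 nm. 0.1% DMSO as negative and 5-FU as positive reference. IC50 derived from inhibition ratios; mean ± SD of three independent experiments.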

MCF7 = test: Antiproliferative activity against human MCF7 cells after 72 hrs by MTT assay; assay type: functional, cell-based; settings: MCF7, 72 h; procedure, shortened: as §1
Caco-2 = test: Antiproliferative activity against human Caco2 cells after 72 hrs by MTT assay; assay type: functional, cell-based; settings: Caco-2, 72 h; procedure, shortened: as §1
Bel-7402 = test: Antiproliferative activity against human Bel7402 cells after 72 hrs by MTT assay; assay type: functional, cell-based; settings: Bel-7402, 72 h; procedure, shortened: as §1
SGC-7901 = test: Antiproliferative activity against human SGC7901 cells after 72 hrs by MTT assay; assay type: functional, cell-based; settings: SGC-7901, 72 h; procedure, shortened: as §1
HL-60 = test: Antiproliferative activity against human HL60 cells after 72 hrs by MTT assay; assay type: functional, cell-based; settings: HL-60, 72 h; procedure, shortened: as §1

Row | SMILES | IC50 (PBMC) | IC50 (MCF7) | IC50 (Caco-2) | IC50 (Bel-7402) | IC50 (SGC-7901) | IC50 (HL-60)
1 | CN1c2ccccc2C(=O)N2CCc3c(n(CCCCC(=O)OCCOc4ccc(-c5cc(=S)ss5)cc4)c4ccccc34)C21 (stereo not drawn) | > 100 µM | 29.7 µM | 4.22 µM | 41.4 µM | 43.6 µM | 2.09 µM
2 | CN1c2ccccc2C(=O)N2CCc3c([nH]c4ccccc34)C21 (stereo not drawn) | 21 µM | 28.5 µM | 2.73 µM | 1.19 µM | 6.93 µM | 1.36 µM
3 | CN1c2ccccc2C(=O)N2CCc3c(n(CCCOC(=O)CCCCC4CCSS4)c4ccccc34)C21 (stereo not drawn) | > 100 µM | 39.7 µM | 2.84 µM | > 50 µM | > 50 µM | 2.09 µM
4 | CN1c2ccccc2C(=O)N2CCc3c(n(CC(=O)OCCOc4ccc(-c5cc(=S)ss5)cc4)c4ccccc34)C21 (stereo not drawn) | > 100 µM | 38.4 µM | 6.35 µM | 26.8 µM | 32.9 µM | 1.92 µM
5 | CN1c2ccccc2C(=O)N2CCc3c(n(CCCC(=O)OCCOc4ccc(-c5cc(=S)ss5)cc4)c4ccccc34)C21 (stereo not drawn) | > 100 µM | 40.2 µM | 4.18 µM | 45.2 µM | 47.4 µM | 1.03 µM
6 | CN1c2ccccc2C(=O)N2CCc3c(n(CCCCCCOC(=O)CCCCC4CCSS4)c4ccccc34)C21 (stereo not drawn) | > 100 µM | 28 µM | 4.88 µM | 22.1 µM | 35.7 µM | 3.49 µM
7 | CN1c2ccccc2C(=O)N2CCc3c(n(CCOC(=O)CCCCC4CCSS4)c4ccccc34)C21 (stereo not drawn) | > 100 µM | 9.47 µM | 3.18 µM | 20.5 µM | > 50 µM | 0.97 µM
8 | CN1c2ccccc2C(=O)N2CCc3c(n(CCCC(=O)Oc4ccc(-c5cc(=S)ss5)cc4)c4ccccc34)C21 (stereo not drawn) | > 100 µM | > 50 µM | 4.08 µM | > 50 µM | > 50 µM | 14.1 µM
9 | O=c1[nH]cc(F)c(=O)[nH]1 [FLUOROURACIL] |  | 26.9 µM | 38.8 µM | 19 µM | 19.8 µM | 3.46 µM
10 | CN1c2ccccc2C(=O)N2CCc3c(n(CCCCC(=O)OCCCOc4ccc(-c5cc(=S)ss5)cc4)c4ccccc34)C21 (stereo not drawn) | > 100 µM | > 50 µM | 3.05 µM | 30.5 µM | > 50 µM | 0.99 µM
11 | CN1c2ccccc2C(=O)N2CCc3c(n(CCCC(=O)OCCCOc4ccc(-c5cc(=S)ss5)cc4)c4ccccc34)C21 (stereo not drawn) | > 100 µM | > 50 µM | 2.81 µM | > 50 µM | > 50 µM | 1.04 µM
12 | CN1c2ccccc2C(=O)N2CCc3c(n(CC(=O)OCCCCOc4ccc(-c5cc(=S)ss5)cc4)c4ccccc34)C21 (stereo not drawn) | > 100 µM | > 50 µM | 4.34 µM | > 50 µM | > 50 µM | 0.83 µM
13 | CN1c2ccccc2C(=O)N2CCc3c(n(CC(=O)OCCCOc4ccc(-c5cc(=S)ss5)cc4)c4ccccc34)C21 (stereo not drawn) | > 100 µM | 27.9 µM | 5.1 µM | 34.2 µM | 24.7 µM | 2.74 µM
14 | CN1c2ccccc2C(=O)N2CCc3c(n(CCCCC(=O)Oc4ccc(-c5cc(=S)ss5)cc4)c4ccccc34)C21 (stereo not drawn) | > 100 µM | 48.7 µM | 38.1 µM | > 50 µM | 30.2 µM | > 50 µM
15 | Oc1ccc(-c2cc(=S)ss2)cc1 | > 100 µM | > 50 µM | 35.5 µM | > 50 µM | > 50 µM | 25.9 µM
16 | CN1c2ccccc2C(=O)N2CCc3c(n(CC(=O)Oc4ccc(-c5cc(=S)ss5)cc4)c4ccccc34)C21 (stereo not drawn) | > 100 µM | 47.5 µM | 22.9 µM | 25.8 µM | 26.8 µM | > 50 µM
17 | CN1c2ccccc2C(=O)N2CCc3c(n(CCCOCCCOC(=O)CCCCC4CCSS4)c4ccccc34)C21 (stereo not drawn) | > 100 µM | 22.4 µM | 5.14 µM | > 50 µM | 31 µM | 9.38 µM
18 | O=C(O)CCCCC1CCSS1 (stereo not drawn) [LIPOIC ACID, ALPHA] | > 100 µM | > 50 µM | 14.3 µM | > 50 µM | > 50 µM | 16.4 µM
19 | CN1c2ccccc2C(=O)N2CCc3c(n(CCCC(=O)OCCCCOc4ccc(-c5cc(=S)ss5)cc4)c4ccccc34)C21 (stereo not drawn) | > 100 µM | 29.1 µM | 3.87 µM | 45 µM | > 50 µM | 0.7 µM
